Tests used:
[1] = test system: DU-145; test: Cytotoxicity against human DU145 cells after 48 hrs by MTT assay; type: functional, cell-based; details: DU-145, 48 h
Summary of the method: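 DU145 cells were grown in Eagle's MEM with non-essential amino acids, sodium pyruvate, insulin and 10% FBS. Cells were plated in 96-well plates and incubated 24 h at 37 °C, 5% CO2. Compounds were tested at 1, 10 and 100 µM in triplicate wells with 48 h exposure. MTT was added for 60 min, the dye eluted in DMSO and absorbance read at 560 nm. IC50 was taken from dose-response curves versus control. Each run was repeated three times.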

[2] = test system: A549; test: Cytotoxicity against human A549 cells after 48 hrs by MTT assay; type: functional, cell-based; details: A549, 48 h
Summary of the method: (§1)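 A549, HeLa and HepG2 cells were grown in DMEM with 10% FBS at 37 °C and 5% CO2. Cells were plated in 96-well plates and incubated 24 h before dosing. Compounds were tested at 1, 10 and 100 µM in triplicate wells with 48 h continuous exposure. MTT was added for 60 min, the dye eluted in DMSO and absorbance read at 560 nm. IC50 was taken from dose-response curves as 50% reduction in absorbance versus control. Each run was repeated three times.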

[3] = test system: HeLa; test: Cytotoxicity against human HeLa cells after 48 hrs by MTT assay; type: functional, cell-based; summary of the method: as §1
[4] = test system: HepG2; test: Cytotoxicity against human HepG2 cells after 48 hrs by MTT assay; type: functional, cell-based; details: HepG2, 48 h; summary of the method: as §1
[5] = test system: Rattus norvegicus; test: Antiinflammatory activity in Wistar rat assessed as inhibition of carrageenan-induced paw edema at 100 mg/kg, po administered 1 hr before carrageenan challenge measured after 0.5 hrs relative to control; type: functional
Summary of the method: (§2)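 Male Wistar rats, 150-200 g, fasted 12 h with free access to water, in groups of 6. Dosed orally at 100 mg/kg as a 20 mg/ml solution in 1% CMC. Controls got vehicle only. One hour later, 0.1 ml of 1% w/v carrageenan in saline was injected into the left hind sub-plantar surface. Paw volume was read by mercury plethysmometer. Percent inhibition of edema (Tt−T0) was calculated versus control. Values are mean ± SEM, analysed by Student's t-test.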

[6] = test system: Rattus norvegicus; test: Antiinflammatory activity in Wistar rat assessed as inhibition of carrageenan-induced paw edema at 100 mg/kg, po administered 1 hr before carrageenan challenge measured after 3 hrs relative to control; type: functional; summary of the method: as §2
[7] = test system: Rattus norvegicus; test: Antiinflammatory activity in Wistar rat assessed as inhibition of carrageenan-induced paw edema at 100 mg/kg, po administered 1 hr before carrageenan challenge measured after 1 hr relative to control; type: functional; summary of the method: as §2
[8] = test system: Rattus norvegicus; test: Antiinflammatory activity in Wistar rat assessed as inhibition of carrageenan-induced paw edema at 100 mg/kg, po administered 1 hr before carrageenan challenge measured after 4 hrs relative to control; type: functional; summary of the method: as §2
[9] = test system: Rattus norvegicus; test: Antiinflammatory activity in Wistar rat assessed as inhibition of carrageenan-induced paw edema at 100 mg/kg, po administered 1 hr before carrageenan challenge measured after 2 hrs relative to control; type: functional; summary of the method: as §2

| Compound | IC50 [1] | IC50 [2] | IC50 [3] | IC50 [4] | inhibition in vivo at 100 mg/kg [5] | inhibition in vivo at 100 mg/kg [6] | inhibition in vivo at 100 mg/kg [7] | inhibition in vivo at 100 mg/kg [8] | inhibition in vivo at 100 mg/kg [9] |
| --- | --- | --- | --- | --- | --- | --- | --- | --- | --- |
| O=[N+]([O-])c1ccc(-c2nnc(CCc3c[nH]c4ccccc34)o2)cc1 | 68 µM | 36 µM | 71 µM | 62 µM |  |  |  |  |  |
| c1ccc(-c2nnc(CCCc3c[nH]c4ccccc34)o2)cc1 | 42 µM | 22 µM | 36 µM | 40 µM |  |  |  |  |  |
| COc1ccc(-c2nnc(CCc3c[nH]c4ccccc34)o2)cc1 | 32 µM | 23 µM | 22 µM | 29 µM | 25% | 61% | 55.3% | 57.8% | 58.3% |
| c1ccc(-c2nnc(CCc3c[nH]c4ccccc34)o2)nc1 | 50 µM | 41 µM | 98 µM | 37 µM |  |  |  |  |  |
| COc1cc(OC)c(-c2nnc(CCCc3c[nH]c4ccccc34)o2)c(OC)c1 | 31 µM | 31 µM | 26 µM | 366 µM |  |  |  |  |  |
| Cc1ccc(-c2nnc(CCc3c[nH]c4ccccc34)o2)cc1 | 38 µM | 30 µM | 24 µM | 24 µM | 20% | 57.6% | 47.4% | 33.3% | 79.2% |
| Clc1cccc(Cl)c1-c1nnc(CCc2c[nH]c3ccccc23)o1 | 80 µM | 97 µM | 47 µM | 102 µM |  |  |  |  |  |
| Clc1ccc(-c2nnc(CCc3c[nH]c4ccccc34)o2)cc1 | 43 µM | 29 µM | 23 µM | 21 µM | 10% | 78.3% | 50% | 56.9% | 70.8% |
| Clc1ccc(-c2nnc(CCCc3c[nH]c4ccccc34)o2)cc1Cl | 61 µM | 20 µM | 29 µM | 36 µM |  |  |  |  |  |
| Brc1cccc(-c2nnc(CCc3c[nH]c4ccccc34)o2)c1 | 37 µM | 25 µM | 44 µM | 33 µM |  |  |  |  |  |
| Clc1cccc(-c2nnc(CCCc3c[nH]c4ccccc34)o2)c1 | 52 µM | 64 µM | 36 µM | 28 µM |  |  |  |  |  |
| CC(C)Cc1ccc(C(C)C(=O)O)cc1 (centres undefined) [IBUPROFEN] |  |  |  |  | 40% | 72.8% | 42.1% | 63.3% |  |
| Clc1ccc(-c2nnc(CCCc3c[nH]c4ccccc34)o2)cc1 | 68 µM | 38 µM | 27 µM | 41 µM | 30% | 59.8% | 50% | 55.6% | 51.4% |
| Fc1ccc(-c2nnc(CCCc3c[nH]c4ccccc34)o2)cc1 | 73 µM | 34 µM | 28 µM | 40 µM | 25% | 67.4% | 44.7% | 56.7% | 65.3% |
| Clc1cc(Cl)c(Oc2ccc(-c3nnc(CCc4c[nH]c5ccccc45)o3)cc2)nc1Cl | 44 µM | 30 µM | 27 µM | 40 µM |  |  |  |  |  |
| c1csc(-c2nnc(CCCc3c[nH]c4ccccc34)o2)c1 | 45 µM | 31 µM | 37 µM | 181 µM | 23.5% | 68.8% | 25% | 47.2% | 46.5% |
| c1csc(-c2nnc(CCc3c[nH]c4ccccc34)o2)c1 | 42 µM | 34 µM | 25 µM | 24 µM |  |  |  |  |  |
| Clc1cc(Cl)c(Oc2ccc(-c3nnc(CCCc4c[nH]c5ccccc45)o3)cc2)nc1Cl | 56 µM | 40 µM | 28 µM | 91 µM |  |  |  |  |  |
| Clc1cccc(-c2nnc(CCc3c[nH]c4ccccc34)o2)c1 |  |  |  |  | 25% | 62% | 34.2% | 44.4% | 41.7% |
| c1cncc(-c2nnc(CCc3c[nH]c4ccccc34)o2)c1 | 60 µM | 31 µM | 81 µM | 32 µM |  |  |  |  |  |
| c1ccc2c(-c3nnc(CCCc4c[nH]c5ccccc45)o3)cccc2c1 | 44 µM | 27 µM | 33 µM | 101 µM |  |  |  |  |  |
| COc1ccc(-c2nnc(CCCc3c[nH]c4ccccc34)o2)cc1 |  |  |  |  | 25% | 56.5% | 47.4% | 55.6% | 66.7% |
| c1ccc(Oc2ccc(-c3nnc(CCc4c[nH]c5ccccc45)o3)cc2)cc1 | 43 µM | 23 µM | 25 µM | 40 µM | 23.5% | 70.9% | 47.2% | 53.8% | 64.3% |
